Data on one compound can be found in ChEMBL document CHEMBL4190252, “Synthesis, antitumor activity and CDK1 inhibiton of new thiazole nortopsentin analogues” (Eur J Med Chem, 2017).

This experiment concerns the target Cyclin-dependent kinase 1/cyclin B1 (Homo sapiens, UniProt P06493). Put plainly: Inhibition of recombinant human full length His-tagged CDK1/cyclin B expressed in baculovirus expression system after 60 mins in presence of omnia peptide substrate by fluorescence based assay. A digest of the protocol:
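Recombinant human CDK1/cyclin B in kinase buffer with Omnia peptide substrate, ATP and DTT, with inhibitor at 0.1–10 µM. Reactions ran for 60 min at 30 °C, with fluorescence read at ex 360/em 485 nm. Initial velocity came from the RFU-versus-time slope and was plotted against concentration for a dose-response IC50 fit. Values are mean±SD of two determinations.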

Chain of Cyclin-dependent kinase 1/cyclin B1 (P06493 whole entry): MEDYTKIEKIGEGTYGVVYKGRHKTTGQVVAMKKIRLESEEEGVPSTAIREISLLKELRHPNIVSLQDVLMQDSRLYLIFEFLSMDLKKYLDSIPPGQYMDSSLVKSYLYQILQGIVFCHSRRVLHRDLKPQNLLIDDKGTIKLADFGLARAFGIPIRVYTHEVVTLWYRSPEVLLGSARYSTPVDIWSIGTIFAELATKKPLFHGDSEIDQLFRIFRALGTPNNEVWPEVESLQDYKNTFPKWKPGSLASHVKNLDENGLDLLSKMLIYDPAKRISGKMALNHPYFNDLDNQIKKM
Chain of Cyclin-dependent kinase 1/cyclin B1 (P14635 whole entry, further chain): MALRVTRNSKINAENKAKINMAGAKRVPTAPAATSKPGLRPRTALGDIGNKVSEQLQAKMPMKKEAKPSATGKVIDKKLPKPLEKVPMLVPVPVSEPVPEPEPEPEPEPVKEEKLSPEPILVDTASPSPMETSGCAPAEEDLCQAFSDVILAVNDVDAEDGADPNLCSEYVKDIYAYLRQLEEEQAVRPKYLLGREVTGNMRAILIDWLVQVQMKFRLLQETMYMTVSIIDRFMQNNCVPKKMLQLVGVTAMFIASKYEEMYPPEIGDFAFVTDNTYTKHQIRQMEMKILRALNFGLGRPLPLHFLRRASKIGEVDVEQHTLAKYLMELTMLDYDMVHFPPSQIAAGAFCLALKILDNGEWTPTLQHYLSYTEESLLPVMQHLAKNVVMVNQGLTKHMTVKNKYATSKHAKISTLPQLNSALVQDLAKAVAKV

As for `Cn1cc(-c2nc(-c3cn(C)c4ncccc34)cs2)c2cc(F)ccc21`, the IC50 amounted to 0.97 µM.
